# Bioassay records as filed in PubChem.
# HCT116 bCat-KO = beta-catenin-lacking colon tumor cell growth suppression; viability, % at 10 µM; AID 818; HCT116 beta-catenin knockout viability, CellTiter-Glo, 60 h; active compounds read low; actives 1.5% (n = 140,000);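 active = viability at or under a set limit, the compound median less 4 SD, cut at about 6% in these data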;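 also: 0% = Hyamine 1622 control at 20 µM and 100% = untreated cell control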
# H69AR inhibit = growth inhibitors of human H69AR lung tumor cells. H69AR lung tumor viability, ATP luminescence, 72 h; active compounds read low. viability, % at 10 µM. actives 6% (n = 85,000). AID 598;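 active = viability at or below 40%; inactive = viability above 40%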;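 also: multidrug resistant small cell line overexpressing MRP-1 efflux transporter; 100% = mean luminescence of untreated control wells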
# HUVEC prolif 384 = blocks proliferation of human endothelial cells; HUVEC proliferation, CellTiter-Glo luminescence, 72 h; active compounds read low; viability, % at 10 µM (by protocol); actives 1.1% (n = 86,000); AID 648;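 active = viability at or below 30%; inactive = viability above 30%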;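 also: 100% = median luminescence of DMSO-only cell control wells on each plate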
# Lung fibro prol = blocks proliferation of human lung fibroblasts; LL 47 human lung fibroblast viability, ATP luminescence; active compounds read low; viability, % at 10 µM; actives 1.1% (n = 85,000); AID 719;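 active = viability at or below 50% in the single dose screen; inactive = viability above 50%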;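 also: compound exposure lasted 72 h before the ATP readout; 100% = median luminescence of untreated cell-only wells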
#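 test system = LL 47 human lung fibroblasts | amount = 1,150 fibroblasts seeded per well | medium = 15% FBS in IMEM | times = overnight cell rest, 72 h compound treatment at 37 °C | measured by = CellTiter-Glo luminescence measuring cellular ATP | read-out = viability percentage against median untreated-cell control | benchmarks = cell-only wells, no compound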
# PTEN del growth = growth suppressors of cells with PTEN tumor suppressor deletion | actives 1.2% (n = 140,000) | HCT116 PTEN-null viability, CellTiter-Glo, 60 h; active compounds read low | viability, % at 10 µM;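 active = viability at or below a set limit, 4 SD under the median of all tested compounds, cut at about 3.7% in these data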;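 also: PTEN knockout HCT116 line with beta catenin targeted HCT116 as companion control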
# Active calls of the source: *; · = no result shown. This is one part of a sample in which hits are shown more often than they occur.
SMILES,HCT116 bCat-KO,H69AR inhibit,HUVEC prolif 384,Lung fibro prol,PTEN del growth
CCN(CC)C(=O)c1ccc2c(c1[N+](=O)[O-])C(=O)c1ccccc1C2=O,8,·,·,·,2.6*
O=C(Nc1ccc(OCC(F)(F)C(F)F)c(C(F)(F)F)c1)c1ccccc1O,5.2*,·,·,·,5
COc1ccc(NC(=O)COC(=O)Cc2ccc(-c3ccccc3)cc2)c(OC)c1,90,·,·,·,101
CCS(=O)(=O)Nc1ccc(C(=O)CC2(O)C(=O)Nc3ccccc32)cc1 (centres undefined),99,81,101,100,99
CCn1cc(C(=O)NCc2ccc3c(c2)OCO3)c(=O)c2cc(F)c(N3CCN(C(=O)c4ccco4)CC3)cc21,12,0.1*,16*,86,8
CCC(CC)C1C(C#N)=C(N)Oc2n[nH]c(C)c21 (centres undefined),54,13*,67,80,75
Cn1c(=O)c2c(nc(N3CCN(Cc4ccccc4)CC3)n2CC(=O)c2ccccc2)n(C)c1=O,·,32*,92,93,·
Cc1cc(S(=O)(=O)NC2CCCCC2)c(C)s1,90,94,83,89,93
O=C(NCc1ccco1)c1cc(S(=O)(=O)N2CCOCC2)ccc1Cl,99,84,104,100,98
Cc1ccc(C(=O)Oc2oc(-c3ccco3)nc2C=Nc2ccccc2)cc1,93,39*,69,90,92
CCCCCCC(=O)N1CCC(c2nc3c(nnn3Cc3ccccc3Cl)c(=O)[nH]2)CC1,58,34*,84,96,57
O=C(CSc1nnc(CNC(=O)c2cccs2)o1)NC1CCCCC1,102,98,91,95,108
COc1ccc2c(C)nc(Nc3nc(C)c(C)c(=O)[nH]3)nc2c1,1.7*,31*,14*,13*,1.6*
O=C(Cn1cnc2sc(-c3ccccc3)cc2c1=O)NCCc1ccccc1,7,26*,39,69,10
CC(C)C(NCc1c(Cl)cccc1Cl)C(=O)O (centres undefined),89,·,·,·,88
COc1cccc(NC(=O)C(OC(=O)c2ccccc2NS(=O)(=O)c2cccs2)c2ccccc2)c1 (centres undefined),77,·,·,·,78
Cc1ccccc1-n1nnnc1Sc1nnnn1-c1ccccc1,2.0*,2.7*,28*,21*,1.3*
CCOc1ccc(NC(=O)C/C(N)=N/O)cc1,92,95,94,95,97
COc1ccc(NC(=O)CSc2nnc(C3CC3)n2-c2ccccc2)cc1,92,94,91,95,96
c1ccc(Cn2nnc3c(N4CCOCC4)ncnc32)cc1,105,·,·,·,85
Cc1cccc(-n2nnnc2SCC(=O)c2cc(C)n(Cc3ccco3)c2C)c1,96,7.3*,49,·,99
O=C(Nc1nc(-c2cccs2)cs1)c1ccc(Cl)s1,51,3.6*,43,98,50
O=C(c1cccs1)N1CCc2ccccc21,96,94,104,111,88
CC1CCN(C(=O)CSc2nc(N)c3c4c(sc3n2)CN(C)CC4)CC1,82,95,105,102,90
C=C1C(O)C[C@H]2C(=C)CCC3[C@H](OC(=O)[C@]3(O)CO)[C@@H]12 (some centres undefined),0.7*,·,·,·,0.5*
SMILES,HCT116 bCat-KO,H69AR inhibit,HUVEC prolif 384,Lung fibro prol,PTEN del growth
CCc1nnc(NC(=O)c2ccc3c(c2)C(=O)N(C(C)(C)C)C3=O)s1,99,39*,87,101,97
Cc1ccc(C2=Nc3ccccc3NC(C)(c3ccc(C)o3)C2)o1 (centres undefined),75,38*,85,86,88
Cc1nc(Nc2ccc(F)cc2)[nH]c(=O)c1CCC(C)C,62,6.7*,75,·,49
COCCCn1[nH]c2c3c(ccc2c1=O)C(=O)c1ccccc1C3=O,28,86,6.8*,87,28
COc1cccc(-n2nnnc2SCC(=O)Nc2ccc(C(C)=O)cc2)c1,85,99,108,104,94
O=C(N/N=C1\CCCc2ccccc21)c1ccc([N+](=O)[O-])cc1,97,90,89,92,74
COCCNC(=O)c1ccc2c(c1)NC(=O)CS2,93,92,93,96,87
CCOc1ccc2noc3c2c1C(=O)c1ccccc1-3,78,·,·,·,76
CCc1ccc(-c2nc(CN3CCC(C(=O)NCc4ccccc4OC)CC3)c(C)o2)cc1,21,18*,32,66,34
CCOc1ccc(CCNC(=O)C2CCN(c3nnc(-n4cccc4)s3)CC2)cc1,98,91,110,108,92
Cc1cc(C)nc(SCC(=O)NC2=NN=C(c3ccc(Br)cc3)CS2)n1,1.5*,·,·,·,2.8*
CCN(CC)S(=O)(=O)c1ccc(Cl)c(NC(=O)c2cc(Cl)ccc2Cl)c1,79,·,·,·,102
S=C1NC(c2ccccc2)N2C(=S)NC(c3ccccc3)N12 (centres undefined),108,45,97,98,94
CCCn1c(=O)c2ccccc2n2c(Sc3nnnn3-c3ccccc3)nnc12,53,33*,94,97,48
C=CCNC(=O)C1CC(c2cccc(OC)c2)=NO1 (centres undefined),65,2.8*,94,96,61
O=C(COC(=O)c1ccccc1NC(=O)c1ccco1)Nc1ccc2c(c1)OCO2,85,38*,91,95,82
COc1cc(Cc2ccc(N)c(OC)c2)ccc1N,91,·,·,·,94
CC1(C)CC(=O)C(C=Nc2ccc(Cl)cn2)=C(O)C1,82,103,96,91,91
Cc1ccccc1-c1noc(-c2ccc(O)cc2)n1,70,15*,71,110,64
CC(=O)N1CCC(N(CCN2CCOCC2)C(=S)Nc2cccc(C)c2)CC1,95,·,·,·,87
Cc1c(C(=O)NCc2cccs2)oc2ccc(S(=O)(=O)N3CCOCC3)cc12,103,77,80,92,110
O=C(NCCc1ccccc1)C(c1cccs1)N(C(=O)CCl)c1ccc(Cl)cc1 (centres undefined),1.1*,·,·,·,0.8*
CN(C)c1nc(-c2ccccc2)c2cnn(Cc3ccccc3)c2n1,66,19*,73,81,56
COc1ccccc1N1CCN(CC(=O)c2c(C)[nH]c3cc(C)ccc23)CC1,55,37*,32,100,57
O=C(c1ccccc1F)N1CCN(c2ccccc2F)CC1,92,103,85,100,86
SMILES,HCT116 bCat-KO,H69AR inhibit,HUVEC prolif 384,Lung fibro prol,PTEN del growth
CCN(CC)c1nc(N)c2c(N)nc3c(c2c1C#N)CC(c1ccccc1)O3 (centres undefined),78,59,72,86,62
Cc1cc(C(=O)N/N=C/c2ccc(Cl)c([N+](=O)[O-])c2)c(C)n1-c1ccc(F)cc1,3.1*,·,·,·,2.5*
CCCCNC(=O)C(C#N)c1nc2ccccc2nc1N1CCCC1 (centres undefined),97,100,105,96,90
O=C(Cn1cnc2ccccc21)Nc1cc(C(F)(F)F)ccc1N1CCOCC1,80,97,108,97,75
Cc1ccc(-n2nc(C)c3c(C)c(CCC(=O)NCc4ccco4)c(C)nc32)cc1,78,42,87,100,68
O=c1sc(/C=N/Nc2ccccc2)c(Cl)n1Cc1ccccc1,87,·,·,·,76
COc1ccc(-c2[nH]ncc2/C=C(/C#N)C(=O)NC2CCCCCC2)cc1,34,·,·,·,20
